Experimental data reported in ChEMBL document CHEMBL2412964, “Discovery of novel tetrahydro-pyrazolo [4,3-c] pyridines for the treatment of neuropathic pain: synthesis and neuropharmacology” (Eur J Med Chem, 2013).

Assays:
Rattus norvegicus [1] = assay: Antinociceptive activity in Wistar rat partial sciatic nerve ligation model assessed as reversal of spontaneous pain response at 100 mg/kg, ip after 120 mins (reference value: 1.2 +/- 0.1%); format: functional; details: route intraperitoneal
Rattus norvegicus [2] = assay: Antinociceptive activity in Wistar rat partial sciatic nerve ligation model assessed as reversal of spontaneous pain response at 100 mg/kg, ip after 60 mins (reference value: 2.9 +/- 0.3%); format: functional; details: route intraperitoneal
Rattus norvegicus [3] = assay: Antinociceptive activity in Wistar rat partial sciatic nerve ligation model assessed as reversal of mechanical allodynia at 100 mg/kg, ip after 60 mins (reference value: 2.8 +/- 0.3%); format: functional; details: route intraperitoneal
Rattus norvegicus [4] = assay: Antinociceptive activity in Wistar rat chronic constriction injury model assessed as reversal of spontaneous pain response at 100 mg/kg, ip after 60 mins (reference value: 4.6 +/- 0.6%); format: functional; details: route intraperitoneal
Rattus norvegicus [5] = assay: Antinociceptive activity in Wistar rat chronic constriction injury model assessed as reversal of tactile allodynia at 100 mg/kg, ip after 120 mins (reference value: 4.1 +/- 2.1%); format: functional; details: route intraperitoneal
Rattus norvegicus [6] = assay: Antinociceptive activity in Wistar rat chronic constriction injury model assessed as reversal of mechanical allodynia at 100 mg/kg, ip after 60 mins (reference value: 4.9 +/- 1.0%); format: functional; details: route intraperitoneal
Rattus norvegicus [7] = assay: Antinociceptive activity in Wistar rat chronic constriction injury model assessed as reversal of mechanical allodynia at 100 mg/kg, ip after 120 mins (reference value: 5.3 +/- 0.5%); format: functional; details: route intraperitoneal
Mus musculus [8] = assay: Antinociceptive activity in Swiss albino mouse assessed as inhibition of formalin-induced flinching at 100 mg/kg administered 30 mins prior to test measured up to 5 mins relative to control; format: functional
Mus musculus [9] = assay: Anticonvulsant activity in ip dosed Swiss albino mouse assessed as protection against picrotoxin-induced seizure administered 30 mins prior to picrotoxin-challenge measured after 0.5 hrs; format: functional; details: read-out: MED
In short: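 Mice, either sex, 20-25 g, given compound i.p. at 30, 100 and 300 mg/kg. Thirty minutes later, picrotoxin 3.15 mg/kg was injected s.c. in 0.01 mL/g body weight. Animals were isolated and watched for 45 min for a threshold convulsion, and protection was scored as its absence. Examined at 0.5 and 4 h. Value reported is the minimum dose active in half or more of the mice (n = 3).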

Rattus norvegicus [10] = assay: Antinociceptive activity in Wistar rat partial sciatic nerve ligation model assessed as reversal of cold allodynia at 100 mg/kg, ip after 60 mins (reference value: 2.5 +/- 0.3%); format: functional; details: route intraperitoneal
Rattus norvegicus [11] = assay: Antinociceptive activity in ip dosed Wistar rat partial sciatic nerve ligation model assessed as reversal of mechanical allodynia after 30 mins; format: functional; details: 0.5 h
In short: (§1)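 Wistar rats (200–250 g) with nerve injury, compounds i.p. in 30% v/v PEG 400; dose–response curves in each sensory test (spontaneous pain and cold allodynia as paw withdrawal duration; tactile allodynia and hyperalgesia as withdrawal threshold). ED50 linearly interpolated between doses just above and below 50% response; time of peak effect recorded.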

Rattus norvegicus [12] = assay: Antinociceptive activity in Wistar rat partial sciatic nerve ligation model assessed as reversal of tactile allodynia at 100 mg/kg, ip after 30 mins (reference value: 7.7 +/- 0.7%); format: functional; details: route intraperitoneal
Mus musculus [13] = assay: Antinociceptive activity in Swiss albino mouse assessed as inhibition of formalin-induced flinching at 100 mg/kg administered 30 mins prior to test measured for 10 to 30 mins relative to control; format: functional
Rattus norvegicus [14] = organism: Rattus norvegicus; assay: Neuroprotective activity in Wistar rat chronic constriction injury model assessed as inhibition of nitric oxide production in sciatic nerve after 2 hrs by Griess method relative to control; format: functional
In short: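 Wistar rats of either sex (200-250 g) with chronic constriction of the left sciatic nerve. On day 9 post-injury, compound given i.p. in 30% v/v PEG 400; tissue taken 2 h after dosing. Nitrate reduced to nitrite, nitrite measured colorimetrically with Griess reagent against a standard curve. Results expressed as percentage of vehicle-treated control; n = 4.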

Cannabinoid receptor 1 = Cannabinoid receptor 1 (Rattus norvegicus, UniProt P20272); assay: Displacement of [3H]CP55940 from CB1 receptor in rat brain homogenate after 90 mins; format: tissue-based
In short: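 Rat brain (CB1) or spleen (CB2) membranes, homogenized in tris/NaCl/MgCl2 pH 7.4, competed against 0.5 nM [3H]CP55940 in 50 mM Tris-HCl, 2 mM EDTA, 5 mM MgCl2, 0.2 mg/mL BSA, pH 7.4; 90 min incubation. Nonspecific binding with 1 µM WIN (CB1) or 1 µM SR144528 (CB2); triplicates averaged.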

Rattus norvegicus [15] = assay: Antinociceptive activity in Wistar rat chronic constriction injury model assessed as reversal of tactile allodynia at 100 mg/kg, ip after 60 mins (reference value: 1.3 +/- 0.3%); format: functional; details: route intraperitoneal
Rattus norvegicus [16] = assay: Antinociceptive activity in Wistar rat partial sciatic nerve ligation model assessed as reversal of tactile allodynia at 100 mg/kg, ip after 120 mins relative to control; format: functional; details: route intraperitoneal
Rattus norvegicus [17] = assay: Antinociceptive activity in Wistar rat chronic constriction injury model assessed as reversal of cold allodynia at 100 mg/kg, ip after 60 mins (reference value: 6.3 +/- 1.9%); format: functional; details: route intraperitoneal
Mus musculus [18] = assay: Antinociceptive activity in Swiss albino mouse assessed as inhibition of acetic acid-induced writhing at 100 mg/kg administered 30 mins prior to acetic acid-challenge measured for 30 mins relative to control; format: functional
In short: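 Swiss albino mice (20–25 g, either sex); writhing induced by i.p. 0.1 mL of 2.0% v/v acetic acid given half an hour after test compound dosing.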

Rattus norvegicus [19] = assay: Antinociceptive activity in Wistar rat chronic constriction injury model assessed as reversal of spontaneous pain response at 100 mg/kg, ip after 30 mins (reference value: 8.9 +/- 4.6%); format: functional; details: route intraperitoneal
[20] = system: Radical scavenging activity; assay: Antioxidant activity assessed as DPPH radical scavenging activity after 20 mins […]; format: functional
In short: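 Compounds mixed with methanolic DPPH (final 300 µM) in microplate; after 20 min absorbance at 517 nm read; methanolic DPPH as control. % scavenging = (A DPPH − A DPPH+compound)/A DPPH × 100; dose–response curve used for IC50.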

Rattus norvegicus [21] = assay: Antinociceptive activity in ip dosed Wistar rat partial sciatic nerve ligation model assessed as reversal of spontaneous pain response after 30 mins; format: functional; details: 0.5 h; in short: as §1
Rattus norvegicus [22] = assay: Antinociceptive activity in Wistar rat partial sciatic nerve ligation model assessed as reversal of cold allodynia at 100 mg/kg, ip after 30 mins (reference value: 4.1 +/- 1.0%); format: functional; details: route intraperitoneal
Rattus norvegicus [23] = assay: Antinociceptive activity in Wistar rat partial sciatic nerve ligation model assessed as reversal of tactile allodynia at 100 mg/kg, ip after 60 mins (reference value: 12.5 +/- 1.2%); format: functional; details: route intraperitoneal
Rattus norvegicus [24] = assay: Antinociceptive activity in Wistar rat partial sciatic nerve ligation model assessed as reversal of mechanical allodynia at 100 mg/kg, ip after 30 mins (reference value: 2.9 +/- 0.3%); format: functional; details: route intraperitoneal
Rattus norvegicus [25] = assay: Antinociceptive activity in Wistar rat partial sciatic nerve ligation model assessed as reversal of cold allodynia at 100 mg/kg, ip after 120 mins (reference value: 1.5 +/- 0.5%); format: functional; details: route intraperitoneal
Rattus norvegicus [26] = assay: Antinociceptive activity in Wistar rat chronic constriction injury model assessed as reversal of cold allodynia at 100 mg/kg, ip after 30 mins (reference value: 0.6 +/- 2.7%); format: functional; details: route intraperitoneal

Cannabinoid receptor 1, sequence (P20272 whole entry): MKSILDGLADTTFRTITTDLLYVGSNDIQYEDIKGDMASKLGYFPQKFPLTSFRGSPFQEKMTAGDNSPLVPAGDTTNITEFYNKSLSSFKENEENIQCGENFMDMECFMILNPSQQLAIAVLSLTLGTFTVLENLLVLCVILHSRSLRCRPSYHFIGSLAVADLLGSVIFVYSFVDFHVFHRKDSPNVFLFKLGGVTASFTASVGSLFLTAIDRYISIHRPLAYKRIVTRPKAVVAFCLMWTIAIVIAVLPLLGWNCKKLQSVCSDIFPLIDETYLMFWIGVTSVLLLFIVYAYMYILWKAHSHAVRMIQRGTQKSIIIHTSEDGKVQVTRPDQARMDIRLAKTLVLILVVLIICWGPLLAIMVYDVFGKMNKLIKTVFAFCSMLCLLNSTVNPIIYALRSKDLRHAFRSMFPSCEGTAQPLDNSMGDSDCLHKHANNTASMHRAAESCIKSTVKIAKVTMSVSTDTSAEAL

With `CCN1CCc2c(c(C(C)(C)C)nn2C(=O)Nc2ccc(C)cc2C)C1` the Activity (Rattus norvegicus [1]) was 64.2%, the Activity (Rattus norvegicus [2]) was 67.3% and the Activity (Rattus norvegicus [3]) was 56.3%. It also gave an Activity (Rattus norvegicus [4]) of 90.9%, an Activity (Rattus norvegicus [5]) of 58% and an Activity (Rattus norvegicus [6]) of 80%. For the same compound, the Activity (Rattus norvegicus [7]) was 67.5%, the inhibition in vivo at 100 mg/kg (Mus musculus [8]) was 15.7% and the minimal effective dose (Mus musculus [9]) was 300 mg/kg. It also gave an Activity (Rattus norvegicus [10]) of 52.7%, an ED50 (Rattus norvegicus [11]) of 31.8 mg/kg and an Activity (Rattus norvegicus [12]) of 61.6%. For the same compound, the inhibition in vivo at 100 mg/kg (Mus musculus [13]) was 59.9%, the “inhibition (INH)” value (Rattus norvegicus [14]) was 65.4% and the IC50 (Cannabinoid receptor 1) was over 1 µM. The Activity (Rattus norvegicus [15]) was 54.5%, the Activity (Rattus norvegicus [16]) was 88.4% and the Activity (Rattus norvegicus [17]) was 50.4%. For the same compound, the inhibition in vivo at 100 mg/kg (Mus musculus [18]) was 71.1%, the Activity (Rattus norvegicus [19]) was 85.4% and the IC50 [20] was 134 µM. The ED50 (Rattus norvegicus [21]) was 7.4 mg/kg, the Activity (Rattus norvegicus [22]) was 62.1% and the Activity (Rattus norvegicus [23]) was 50.4%. It also gave an Activity (Rattus norvegicus [24]) of 62.3%, an Activity (Rattus norvegicus [25]) of 38.2% and an Activity (Rattus norvegicus [26]) of 53.9%.
With `CCN1CCc2c(c(C(C)(C)C)nn2C(=O)Nc2ccc(Br)cc2)C1` the Activity (Rattus norvegicus [1]) was 43.1%, the Activity (Rattus norvegicus [2]) was 55.7% and the Activity (Rattus norvegicus [3]) was 53.6%. It also gave an Activity (Rattus norvegicus [4]) of 85.9%, an Activity (Rattus norvegicus [5]) of 50.5% and an Activity (Rattus norvegicus [6]) of 66%. The Activity (Rattus norvegicus [7]) was 65.3%, the inhibition in vivo at 100 mg/kg (Mus musculus [8]) was 0% and the minimal effective dose (Mus musculus [9]) was 100 mg/kg. For the same compound, the Activity (Rattus norvegicus [10]) was 50.6%, the ED50 (Rattus norvegicus [11]) was 29 mg/kg and the Activity (Rattus norvegicus [12]) was 61.6%. For the same compound, the inhibition in vivo at 100 mg/kg (Mus musculus [13]) was 72.1%, the “inhibition (INH)” value (Rattus norvegicus [14]) was 47.8% and the IC50 (Cannabinoid receptor 1) was 0.0496 µM. It also gave an Activity (Rattus norvegicus [15]) of 58.2%, an Activity (Rattus norvegicus [16]) of 44.9% and an Activity (Rattus norvegicus [17]) of 65%. For the same compound, the inhibition in vivo at 100 mg/kg (Mus musculus [18]) was 72.8%, the Activity (Rattus norvegicus [19]) was 90.6% and the IC50 [20] was 81 µM. For the same compound, the ED50 (Rattus norvegicus [21]) was 29 mg/kg, the Activity (Rattus norvegicus [22]) was 55.4% and the Activity (Rattus norvegicus [23]) was 44.9%. For the same compound, the Activity (Rattus norvegicus [24]) was 59.8%, the Activity (Rattus norvegicus [25]) was 48.2% and the Activity (Rattus norvegicus [26]) was 73%.
With `CCN1CCc2c(c(C(C)(C)C)nn2C(=O)Nc2c(C)cccc2C)C1` the Activity (Rattus norvegicus [1]) was 57.8%, the Activity (Rattus norvegicus [2]) was 78.3% and the Activity (Rattus norvegicus [3]) was 57.7%. It also gave an Activity (Rattus norvegicus [4]) of 90.7%, an Activity (Rattus norvegicus [5]) of 69.7% and an Activity (Rattus norvegicus [6]) of 84.4%. It also gave an Activity (Rattus norvegicus [7]) of 78.9%, an inhibition in vivo at 100 mg/kg (Mus musculus [8]) of 15.7% and a minimal effective dose (Mus musculus [9]) of 100 mg/kg. The Activity (Rattus norvegicus [10]) was 56%, the ED50 (Rattus norvegicus [11]) was 23.6 mg/kg and the Activity (Rattus norvegicus [12]) was 89.4%. The inhibition in vivo at 100 mg/kg (Mus musculus [13]) was 68%, the “inhibition (INH)” value (Rattus norvegicus [14]) was 68.7% and the IC50 (Cannabinoid receptor 1) was over 1 µM. For the same compound, the Activity (Rattus norvegicus [15]) was 54.5%, the Activity (Rattus norvegicus [16]) was 46.6% and the Activity (Rattus norvegicus [17]) was 61.2%. It also gave an inhibition in vivo at 100 mg/kg (Mus musculus [18]) of 73.7%, an Activity (Rattus norvegicus [19]) of 95% and an IC50 [20] of 102 µM. For the same compound, the ED50 (Rattus norvegicus [21]) was 8.1 mg/kg, the Activity (Rattus norvegicus [22]) was 58.3% and the Activity (Rattus norvegicus [23]) was 61.6%. For the same compound, the Activity (Rattus norvegicus [24]) was 95.5%, the Activity (Rattus norvegicus [25]) was 10.4% and the Activity (Rattus norvegicus [26]) was 61.4%.
